# ChEMBL document CHEMBL4837261, “Optimization of TopoIV Potency, ADMET Properties, and hERG Inhibition of 5-Amino-1,3-dioxane-Linked Novel Bacterial Topoisomerase Inhibitors: Identification of a Lead with In Vivo Efficacy against MRSA” (J Med Chem, 2021)
# How the values were obtained:
# Staphylococcus aureus [1] = assay: Antibacterial activity against Staphylococcus aureus harbouring GyrA D83N mutant by CLSI method; format: functional
# DNA gyrase [2] = biological target: DNA gyrase (Staphylococcus aureus, UniProt P0A0K8+P20831); assay: Inhibition of Staphylococcus aureus Gyrase supercoiling activity assessed as reduction in supercoiling pBR322 DNA by measuring relaxation by bromophenol blue staining based TAE gel method; format: protein-complex assay
# Staphylococcus aureus [3] = assay: Antibacterial activity against Staphylococcus aureus 3527 by CLSI method; format: functional
# Staphylococcus aureus [4] = assay: Selectivity index, ratio of IC50 for inhibition of Staphylococcus aureus topoisomerase IV decatenation activity to IC50 for inhibition of Staphylococcus aureus DNA gyrase supercoiling activity
# In short: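 Both IC50s were measured in gel-based assays with S. aureus enzymes: supercoiling inhibition for DNA gyrase and decatenation inhibition for TopoIV. The ratio is TopoIV IC50 divided by gyrase IC50.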
# Staphylococcus aureus [5] = assay: Antibacterial activity against Staphylococcus aureus ATCC 29213 by CLSI method; format: functional
# Staphylococcus aureus [6] = assay: Antibacterial activity against cystic fibrosis isolate Staphylococcus aureus by CLSI method; format: functional
# Topoisomerase IV = Topoisomerase IV (Staphylococcus aureus, UniProt P0C1S7+P0C1U9); assay: Inhibition of Staphylococcus aureus topoisomerase IV decatenation activity using kDNA as substrate by ethidium bromide/bromophenol blue staining based agarose gel electrophoresis analysis; format: protein-complex assay
# Staphylococcus aureus [7] = assay: Antibacterial activity against methicillin-resistant Staphylococcus aureus USA300 by CLSI method; format: functional
# DNA gyrase [8] = biological target: DNA gyrase (Staphylococcus aureus, UniProt P0A0K8+P20831, D83N); assay: Inhibition of Staphylococcus aureus DNA Gyrase D83N mutant assessed as reduction in supercoiling pBR322 DNA by measuring relaxation by bromophenol blue staining based TAE gel method
# Acinetobacter baumannii = assay: Antibacterial activity against Acinetobacter baumannii by CLSI method; format: functional
# Staphylococcus aureus [9] = assay: Selectivity ratio of IC50 for inhibition of Staphylococcus aureus Gyrase D83N mutant to IC50 for inhibition of Staphylococcus aureus Gyrase
# In short: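 Ratio of two IC50s: the IC50 from the D83N mutant gyrase supercoiling assay (commercial kit) divided by the IC50 from the gel-based wild-type S. aureus gyrase supercoiling assay.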
# Streptococcus pneumoniae = assay: Antibacterial activity against Streptococcus pneumoniae by CLSI method; format: functional
# Enterococcus sp. = assay: Antibacterial activity against Enterococcus sp. by CLSI method; format: functional
# Staphylococcus aureus [10] = assay: Antibacterial activity against Staphylococcus aureus by CLSI method; format: functional
# In short: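 MICs were determined by broth microdilution per CLSI guidelines, in triplicate at minimum. Strains were S. aureus ATCC 29213, MRSA USA300 and a cystic fibrosis respiratory isolate, and ranges are given where seen.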
# [11] = Growth inhibition of human K/VP.5 cells incubated for 48 hrs by NBTI cell counting analysis; format: functional; conditions: K562, 48 h
SMILES,MIC (Staphylococcus aureus [1]),IC50 (DNA gyrase [2]),MIC (Staphylococcus aureus [3]),Ratio IC50 (Staphylococcus aureus [4]),MIC (Staphylococcus aureus [5]),MIC (Staphylococcus aureus [6]),IC50 (Topoisomerase IV),MIC (Staphylococcus aureus [7]),IC50 (DNA gyrase [8]),MIC50 (Acinetobacter baumannii),Ratio IC50 (Staphylococcus aureus [9]),MIC50 (Streptococcus pneumoniae),MIC50 (Enterococcus sp.),MIC50 (Staphylococcus aureus [10]),IC50 [11]
COc1ccc2ccc(F)c(C[C@H](O)[C@H]3OC[C@H](NCc4cc5c(cn4)OCCO5)CO3)c2n1,2 µg/mL,0.013 µM,0.125 µg/mL,67,0.125 µg/mL,0.125 µg/mL,0.87 µM,0.25 µg/mL,,,,,,,
COc1ccc2ncc(F)c(C[C@H](O)[C@H]3OC[C@H](NCc4ccc5c(c4)OCCO5)CO3)c2c1,4 µg/mL,0.031 µM,0.125 µg/mL,73,0.125 µg/mL,0.25 µg/mL,2.3 µM,0.125 µg/mL,2.2 µM,64 µg/mL,72,1 µg/mL,0.06 µg/mL,0.06 µg/mL,
COc1ccc2ncc(F)c(C(O)C[C@H]3OC[C@H](NCc4cc5c(nn4)OCCS5)CO3)c2c1 (mixture of isomers),16 µg/mL,0.37 µM,1 µg/mL,,0.5 µg/mL,1 µg/mL,11 µM,1 µg/mL,,,,,,,> 200 µM
COc1ccc2ncc(F)c(C(O)C[C@H]3OC[C@H](NCc4ccc(C)cc4)CO3)c2c1 (mixture of isomers),16 µg/mL,0.11 µM,0.5 µg/mL,,0.125 µg/mL,0.5 µg/mL,14 µM,0.5 µg/mL,,,,,,,21.7 µM
COc1ccc2ncc(F)c(C[C@H](O)[C@H]3OC[C@H](NCc4cc5c(cn4)OCCC5)CO3)c2n1,8 µg/mL,0.14 µM,0.5 µg/mL,,0.125 µg/mL,0.5 µg/mL,1.3 µM,,13 µM,,,,,,80.5 µM
COc1ccc2ncc(=O)n(CC(O)[C@H]3OC[C@H](NCc4ccc5c(c4)OCCO5)CO3)c2c1 (mixture of isomers),8 µg/mL,0.019 µM,0.5 µg/mL,,0.125 µg/mL,0.25 µg/mL,4 µM,0.5 µg/mL,,,,,,,71.1 µM
COc1ccc2ncc(F)c(C[C@H](O)[C@H]3OC[C@H](NCc4ccc5c(n4)NC(=O)CO5)CO3)c2c1,4 µg/mL,0.084 µM,0.25 µg/mL,,0.5 µg/mL,0.5 µg/mL,1.3 µM,0.25 µg/mL,1.9 µM,,,,,,> 50 µM
COc1ccc2ncc(F)c(C[C@H](O)[C@H]3OC[C@H](NCc4cc5c(cn4)OCCO5)CO3)c2c1,> 8 µg/mL,0.042 µM,0.5 µg/mL,136,0.25 µg/mL,0.5 µg/mL,5.7 µM,0.5 µg/mL,,64 µg/mL,,2 µg/mL,0.12 µg/mL,0.25 µg/mL,
COc1ccc2ncc(F)c(C(O)C[C@H]3OC[C@H](NCc4cc5c(cn4)OCCO5)CO3)c2c1 (mixture of isomers),16 µg/mL,,1 µg/mL,,0.5 µg/mL,0.5 µg/mL,14 µM,1 µg/mL,,,,,,,> 100 µM
COc1ccc2ncc(F)c(C[C@H](O)[C@H]3OC[C@H](NCc4cc5c(nn4)OCCO5)CO3)c2n1,2 µg/mL,32 µM,0.25 µg/mL,,0.125 µg/mL,0.25 µg/mL,4.8 µM,0.25 µg/mL,47 µM,,,,,,> 200 µM
COc1ccc2ncc(F)c(C(O)C[C@H]3OC[C@H](NCc4cc5c(cn4)OCCO5)CO3)c2n1 (mixture of isomers),16 µg/mL,0.16 µM,1 µg/mL,,0.5 µg/mL,,8.8 µM,1 µg/mL,,,,,,,232 µM
COc1ccc2ncc(F)c(C[C@H](O)[C@H]3OC[C@H](NCc4cc5c(nn4)OCCS5)CO3)c2c1,8 µg/mL,0.056 µM,0.5 µg/mL,87,0.25 µg/mL,0.25 µg/mL,4.8 µM,0.5 µg/mL,19 µM,> 64 µg/mL,336,1 µg/mL,0.25 µg/mL,0.5 µg/mL,
COc1ccc2ncc(F)c(C[C@H](O)[C@H]3OC[C@H](NCc4ccc(Cl)c(Cl)c4)CO3)c2n1,4 µg/mL,0.16 µM,0.125 µg/mL,,≤ 0.25 µg/mL,0.125 µg/mL,1.1 µM,0.125 µg/mL,5.5 µM,> 64 µg/mL,,4 µg/mL,0.06 µg/mL,0.06 µg/mL,22.2 µM
